Measured values published in ChEMBL document CHEMBL5038583, “Highly Potent and Selective Butyrylcholinesterase Inhibitors for Cognitive Improvement and Neuroprotection” (J Med Chem, 2021).
Active and inactive are the calls of the source. No cut-off for these calls is given here.

Legend:
Mus musculus [1] = experiment: Anti-alzheimer activity in amyloid beta(1 to 42)-induced ICR mouse model of cognitive impairment assessed as simplification of trajectories at 15 mg/kg, ig administered at days 2 to 14 by Morris water maze test; format: functional, organism-based
Summary of the method: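 ICR mice, n = 8 per group. Aggregated Aβ1-42 (5 mM DMSO stock incubated 24 h at 37 °C in saline at 2 mg/mL) given 10 μg per mouse icv on day 1; saline icv for sham. Compound 15 mg/kg intragastric on days 2−14; donepezil reference. Morris water maze training days 9−13, probe trial day 14; tracks recorded; mean ± SD.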

Plasma = experiment: Increase in ghrelin levels in ICR mouse plasma assessed as inhibition of BChE; format: functional, cell-free
[2] = Toxicity in ICR mouse assessed as increase in body weight administered for 14 days and measured daily; conditions: in vivo, 15 mg/kg, 336 h
Mus musculus [3] = experiment: Anti-alzheimer activity in amyloid beta(1 to 42)-induced ICR mouse model of cognitive impairment assessed as enhanced alternation performance by measuring total number of arm entries at 15 mg/kg, ig administered at days 2 to 14 and measured on day 15 by Y-maze test; format: functional
Summary of the method: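 Oligomerized Aβ1-42 (10 μg per mouse, icv) given on day 1; saline icv for sham. Dosing 15 mg/kg ig on days 2−14 (donepezil as positive control), n = 8. Spontaneous alternation read on day 15 in a three-arm grey PVC Y maze, arms at 120°. Mean SD.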

[4] = MRT (0 to infinity) in overnight fasted Sprague-Dawley rat at 10 mg/kg, po measured upto 1440 mins by LC/MS/MS analysis; format: ADME, organism-based; conditions: in vivo
Summary of the method: (§1)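 Male SD rats (180−220 g), n = 8 per route, fasted overnight with water available. Single 10 mg/kg dose p.o. or i.v. in DMSO/PEG400/saline (10:80:10). Retro-orbital blood taken into heparinized tubes at 1–1440 min. Plasma precipitated with methanol containing theophylline internal standard, then LC/MS/MS against a blank-plasma standard curve. Parameters from noncompartmental extravascular analysis; mean ± SD.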

PC-12 = experiment: Cytotoxicity against rat PC-12 cells assessed as reduction in cell viability incubated for 24 hrs by MTT assay; format: functional, cell-based; conditions: PC-12, 24 h
Summary of the method: (§2)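 Cells seeded at 1 × 10⁴/well in DMEM with 10% FBS and left overnight, then given compound (DMSO stock diluted in DMEM) for 24 h at 37 °C. MTT added for 4 h, formazan dissolved in DMSO, absorbance read at 492 nm. Viability taken as OD treated/OD DMEM × 100%; IC50 from three independent experiments, mean SD.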

Cholinesterase = Cholinesterase (Equus caballus, UniProt P81908); experiment: Inhibition of equine serum BChE using butyrylthiocholine iodide as substrate preincubated for 5 mins followed by substrate addition and measured after 2 mins by DTNB-reagent based Ellman's method
Cholinesterase, sequence (P81908 whole entry): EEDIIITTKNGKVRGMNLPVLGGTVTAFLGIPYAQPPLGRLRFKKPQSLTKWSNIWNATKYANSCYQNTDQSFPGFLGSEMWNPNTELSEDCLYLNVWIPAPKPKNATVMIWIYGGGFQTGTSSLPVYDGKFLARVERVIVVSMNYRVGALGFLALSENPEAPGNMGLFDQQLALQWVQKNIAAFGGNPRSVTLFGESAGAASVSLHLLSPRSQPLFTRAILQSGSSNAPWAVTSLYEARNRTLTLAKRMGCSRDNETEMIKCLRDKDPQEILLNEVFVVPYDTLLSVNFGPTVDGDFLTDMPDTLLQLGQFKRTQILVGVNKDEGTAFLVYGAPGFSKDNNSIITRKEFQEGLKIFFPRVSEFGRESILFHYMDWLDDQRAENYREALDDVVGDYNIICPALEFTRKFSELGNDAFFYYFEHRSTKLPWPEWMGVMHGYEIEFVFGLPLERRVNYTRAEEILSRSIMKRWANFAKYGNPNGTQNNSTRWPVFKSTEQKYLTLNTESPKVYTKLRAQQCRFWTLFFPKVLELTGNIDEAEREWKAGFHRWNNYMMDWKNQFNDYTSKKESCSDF

Mus musculus [5] = experiment: Anti-alzheimer activity in scopolamine-induced ICR mouse model of cognitive impairment assessed as simplification of trajectories at 30 mg/kg, ig administered for 10 consecutive days by Morris water maze test; format: functional, organism-based
Summary of the method: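 Male ICR mice (8−10 weeks, 18−20 g), n = 8 per group. Compound at 15 or 30 mg/kg intragastric in DMSO/saline (10:90), given 30 min before scopolamine 3 mg/kg i.p., for 10 consecutive days; tacrine 15 mg/kg as reference. Morris water maze: 5 days of training, probe trial on day 6 with platform removed. Escape latency and trajectory recorded; mean ± SD.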

[6] = Effective permeability of the compound in pH 7.4 PBS/EtOH (70:30) at 100 ug/ml incubated for 18 hrs by PAMPA-BBB assay; format: ADME; conditions: dose 100 µg/ml, read-out: Peff
Summary of the method: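 PAMPA-BBB with porcine brain lipid in dodecane (20 mg/mL) on PVDF filter. Donor holds compound at 100 μg/mL final (from 5 mg/mL DMSO stock) in PBS pH 7.4/EtOH 70:30; acceptor holds the same buffer. Incubated 18 h at 25 °C; donor and acceptor concentrations by UV at five wavelengths. Four wells, at least three runs, nine permeability standards; mean ± SD.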

[7] = Cmax in overnight fasted Sprague-Dawley rat at 10 mg/kg, po measured upto 1440 mins by LC/MS/MS analysis; format: ADME, organism-based; set-up: route oral, dose 10 mg/kg, time <=1440; conditions: in vivo; summary of the method: as §1
[8] = Oral bioavailability in overnight fasted Sprague-Dawley rat at 10 mg/kg measured upto 1440 mins by LC/MS/MS analysis; format: ADME, organism-based; conditions: in vivo; summary of the method: as §1
[9] = Acute toxicity in ICR mouse assessed as animal death at […]; conditions: in vivo, po, 1000 mg/kg, 336 h
SH-SY5Y [10] = experiment: Neuroprotective activity against amyloid beta (1 to 42)-induced cytotoxicity in human SH-SY5Y cells at 2.5 uM pretreated for 2 hrs followed by amyloid beta (1 to 42) stimulation and measured after 24 hrs by MTT assay; format: functional, cell-based; conditions: time 26.0 hrs
Summary of the method: (§3)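 SH-SY5Y cells seeded at 5000 per well and grown 24 h. Pretreated 2 h with compound (2.5 or 10 μM, diluted in DMEM from 10⁻¹ M DMSO stock), then H₂O₂ 200 μM, glutamate 20 mM or aggregated Aβ1-42 15 μM for 24 h. MTT added for 4 h, formazan dissolved in DMSO, absorbance read at 492 nm. Viability relative to untreated control; mean ± SEM, n = 3.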

[11] = AUC (0 to t) in ICR mouse plasma at 10 mg/kg, po measured upto 240 mins; format: ADME, organism-based; set-up: route oral, dose 10 mg/kg, time <=240
Summary of the method: (§4)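 ICR mice given 10 mg/kg orally in 5% DMSO/40% PEG400/55% saline (1 mg/mL). Blood (retro-orbital) and brain collected at 30, 60, 120 and 240 min. Brain homogenized in 2 volumes PBS, extracted with ethyl acetate, dried and reconstituted in mobile phase. Plasma processed as in the rat study; LC/MS/MS. Brain/plasma ratios from exposures, AUC(B) vs AUC(P).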

[12] = AUC (0 to t) in ICR mouse brain at 10 mg/kg, po measured upto 240 mins; format: ADME, organism-based; set-up: route oral, dose 10 mg/kg, time <=240; summary of the method: as §4
SH-SY5Y [13] = experiment: Neuroprotective activity against H2O2-induced cytotoxicity in human SH-SY5Y cells pretreated for 2 hrs followed by H2O2 stimulation and measured after 24 hrs by MTT assay; format: functional, cell-based; conditions: dose 2.5-10 µM, time 26.0 hrs; summary of the method: as §3
[14] = Half life in overnight fasted Sprague-Dawley rat at 10 mg/kg, po measured upto 1440 mins by LC/MS/MS analysis; format: ADME, organism-based; conditions: in vivo; summary of the method: as §1
[15] = Half life in overnight fasted Sprague-Dawley rat at 10 mg/kg, iv measured upto 1440 mins by LC/MS/MS analysis; format: ADME, organism-based; conditions: in vivo; summary of the method: as §1
BV-2 [16] = experiment: Anti-inflammatory activity against mouse BV-2 cells assessed as blocked of LPS-induced increased ROS production by measuring green fluorescence preincubated for 1 hr by DCFH-DA staining based fluorescence microscopy; format: functional, cell-based
Summary of the method: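 BV2 cells seeded at 1 × 10⁴ per well and grown 24 h at 37 °C. Compounds at various concentrations for 1 h, then LPS 2.5 μg/mL for 24 h. Washed in PBS, loaded with DCFH-DA 5 μM (final) for 30 min, washed three times. Intracellular ROS taken as green fluorescence intensity by inverted fluorescence microscopy, exposure fixed at 10.2 ms.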

BV-2 [17] = experiment: Cytotoxicity against mouse BV-2 cells assessed as survival rate at 100 uM incubated for 24 hrs by MTT assay; format: functional; summary of the method: as §2

Compound: Nc1nonc1-c1nc2ccccc2n1CC(=O)Nc1cnc2ccccc2c1
- Activity (Mus musculus [1]): Active
- Activity (Plasma): Active
- Activity [2]: Toxic
- Activity (Mus musculus [3]): Active
- MRT inf [4]: 11.6 h
- IC50 (PC-12): 33.5 µM
- IC50 (Cholinesterase): 0.02 µM
- Activity (Mus musculus [5]): Active
- Papp at 18 h, 100 ug/ml [6]: 4.45 ×10⁻⁶ cm/s
- Cmax [7]: 44.7 ng/mL
- bioavailability [8]: 73.4%
- Activity [9]: Non-Toxic
- Activity (SH-SY5Y [10]): Active
- AUC(0-t) at 4 h [11]: 94.7 ng·h/mL
- AUC(0-t) at 4 h [12]: 34.1 ng·h/mL
- Activity (SH-SY5Y [13]): Dose-Dependent Effect
- half-life [14]: 5.47 h
- half-life [15]: 8.87 h
- Activity (BV-2 [16]): Active
- Activity (BV-2 [17]): 69.72%
